From ChEMBL document CHEMBL1143976, “Synthesis of fluorine substituted pyrazolopyrimidines as potential leads for the development of PET-imaging agents for the GABAA receptors” (Bioorg Med Chem, 2008)

Tests used:
[1] = Displacement of [3H]flunitrazepam from GABAA receptor in Sprague-Dawley rat cerebellar membrane; parameters: species or system Cerebellum
How it was run: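 Cerebella from adult female Sprague–Dawley rats (8–10 weeks) homogenised in ice-cold 50 mM Tris-HCl pH 7.4; 20,000g membrane pellet washed repeatedly. Incubated with N-methyl-[3H]flunitrazepam (~0.3 nM final) at 21 °C for 60 min; nonspecific binding defined with zolpidem. Filtered onto PEI-presoaked GF/B, scintillation counted. IC50 by nonlinear regression from 10–12 concentrations in triplicate; ≥3 independent experiments, mean ± SD.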

[2] = Distribution coefficient, log D by C-18 reversed phase method; format: physicochemical; settings: octanol/water; read-out: Log D
How it was run: (§1)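 HPLC logD per European guideline; line 4 on Multisorb RP18-7 C-18 column, line 5 on Supelcosil ABZ+Plus alkyl amide column (both 250 × 4 mm). Solvent A 5% acetonitrile/20 mM ammonium acetate held 0–5 min, then solvent B 80% acetonitrile/20 mM ammonium acetate to 40, 50 or 65 min; 1 mL/min; UV detection. SD reported.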

[3] = Distribution coefficient, log D by alkyl amide reversed phase method; format: physicochemical; settings: octanol/water; read-out: Log D; how it was run: as §1

Row | Structure (SMILES) | IC50 [1] [nM] | chromatographic logD [2] | chromatographic logD [3]
1 | CC(=O)N(CCCCF)c1cccc(-c2ccnc3c(C(=O)c4cccs4)cnn23)c1 | 5.98 | 2.48 | 
2 | CC(=O)N(CCF)c1cccc(-c2ccnc3c(C(=O)c4cccs4)cnn23)c1 | 5.71 | 2.62 | 
3 | CC(=O)N(CCCF)c1cccc(-c2ccnc3c(C(=O)c4cccs4)cnn23)c1 | 2.78 | 2.35 | 2.38
4 | CC(C)C(=O)N(CCCF)c1cccc(-c2ccnc3c(C(=O)c4cccs4)cnn23)c1 | 37.7 | 2.55 | 2.68
5 | CN(C(=O)c1ccc(F)cc1)c1cccc(-c2ccnc3c(C(=O)c4cccs4)cnn23)c1 | 14.1 | 2.64 | 2.63
6 | CN(C(=O)c1ccc([N+](=O)[O-])cc1)c1cccc(-c2ccnc3c(C(=O)c4cccs4)cnn23)c1 | 15.9 | 2.51 | 2.64
7 | CC(=O)N(C)c1cccc(-c2ccnc3c(C(=O)c4cccs4)cnn23)c1 [INDIPLON] | 3.29 | 2.26 | 2.23
8 | CCC(=O)N(CCCF)c1cccc(-c2ccnc3c(C(=O)c4cccs4)cnn23)c1 | 5.26 |  | 
9 | CN(CCF)c1cccc(-c2ccnc3c(C(=O)c4cccs4)cnn23)c1 | 17.8 | 2.66 | 2.69
10 | CC(=O)N(C)c1cccc(-c2ccnc3c(C(=O)c4ccc(F)cc4)cnn23)c1 | 53.3 | 2.34 | 2.38
